Data: ChEMBL document CHEMBL4725371, “A Novel Redox Modulator Induces a GPX4-Mediated Cell Death That Is Dependent on Iron and Reactive Oxygen Species” (J Med Chem, 2020)
Calls of active or inactive are those of the source. The rule behind the calls is not given here.

Legend:
MIA PaCa-2 [1] = experiment: Inhibition of colony formation in human MIA PaCa-2 cells at 0.25 to 1 uM measured after 7 to 9 days in presence of caspase-dependent apoptosis inhibitor Z-VAD by crystal violet staining based assay; type: functional, cell-based; conditions: dose microM 0.25-1, time day 7-9
Outline: (§1)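 Cells seeded overnight in 96-well plates at 300 cells/well (MIA PaCa-2) or 600 cells/well (BxPC-3), in RPMI 1640 with 10% FBS. Inhibitor added 1 h before compound, then continuous exposure for 7–9 days until control wells were 80–90% confluent. Stained with 0.05% crystal violet for 30 min, imaged after overnight drying and quantified.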

MIA PaCa-2 [2] = experiment: Down regulation of LRPPRC expression in human MIA PaCa-2 cells at 1.2 uM measured after 24 hrs by proteomics analysis; type: functional, cell-based
Outline: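 MIA PaCa-2 cells were treated with 1.2 μM compound or DMSO for 24 h and lysed in RIPA buffer. 75 μg protein per sample was run in duplicate by TMT10plex-labelled proteomics. Abundance ratio was taken as treatment over control. Changes of at least 1.5-fold at FDR < 0.05 were scored.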

MIA PaCa-2 [3] = experiment: Synergistic inhibition of colony formation in human MIA PaCa-2 cells at 0.25 to 0.5 uM measured after 24 hrs in presence of napabucasin by crystal violet staining based assay; type: functional, cell-based; conditions: dose microM 0.25-0.5, time 24.0 hrs
Outline: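 Colony formation in 96-well plates seeded at 300 (MIA PaCa-2) or 600 (PANC-1) cells/well. Napabucasin, As2O3 or olaparib added 1 h before test compound; drugs on cells 24 h. Plates kept until controls were 80–90% confluent (7–9 days), then stained with 0.05% crystal violet and quantified. Synergy scored by HSA and Bliss models.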

[4] = target: T1, Phospholipid hydroperoxide glutathione peroxidase GPX4 (Homo sapiens) (UniProt P36969); experiment: Binding affinity to GPX4 in human PANC-1 cells assessed as protein destabilization by measuring reduction in melting temperature at 100 uM measured after 1 hr by thermal shift assay; type: cell-based
T1 sequence (whole entry): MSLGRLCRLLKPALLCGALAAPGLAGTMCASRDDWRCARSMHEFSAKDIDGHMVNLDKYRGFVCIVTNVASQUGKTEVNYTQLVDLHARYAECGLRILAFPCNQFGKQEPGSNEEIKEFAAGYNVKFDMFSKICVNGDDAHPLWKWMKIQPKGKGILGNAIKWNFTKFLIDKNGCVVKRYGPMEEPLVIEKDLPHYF

[5] = Plasma concentration in CD-1 mouse at 10 mg/kg, ip measured after 7 hrs by LC-MS/MS analysis; type: ADME, organism-based
Outline: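 CD-1 mice dosed IP at 10 mg/kg or PO at 20 mg/kg, n=2 per route. Blood taken with heparinized pipettes at 0.5, 2, 4 and 7 h and spun at 15,000 rpm for 10 min. Plasma stored at −80 °C, then measured by LC-MS/MS.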

MIA PaCa-2 [6] = experiment: Down regulation of PNPT1 expression in human MIA PaCa-2 cells at 3 times IC50 measured after 4 hrs in presence of NAC by proteomics analysis; type: functional, cell-based
[7] = Drug metabolism in mouse plasma assessed as 6-[4-[(2R)-2-hydroxy-4-methyl-piperazin-1-yl]anilino]quinazoline-5,8-dione formation at 500 uM measured after 0.5 hrs by LC-MS/MS analysis; type: ADME, cell-free
Outline: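 Compound (500 μM DMSO stock, 1 μL per 500 μL) was incubated in pooled mouse plasma. Samples were taken at 0.5 h and metabolites identified by LC-MS/MS.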

CT26 = experiment: Antitumor activity against mouse CT26 cells implanted in Balb/c mouse assessed as tumor shrinkage at 20 mg/kg, ip; type: functional, organism-based
Outline: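 Female Balb/c mice aged 5–6 weeks, implanted subcutaneously in right flank with 1 × 10⁶ CT-26 cells in DPBS. Dosing began 7 days later with randomisation (n = 5/group, mean tumour 97–117 mm³). IV dosing was 3 times weekly and IP dosing was given. Vehicle control given daily IP. Mice were euthanised four hours post-dose after 17 days of dosing.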

MIA PaCa-2 [8] = experiment: Inhibition of colony formation in human MIA PaCa-2 cells at 0.5 uM measured after 7 to 9 days in presence of iron chelator deferoxamine by crystal violet staining based assay; type: functional, cell-based; conditions: time day 7-9; outline: as §1
MIA PaCa-2 [9] = experiment: Induction of DNA damage in human MIA PaCa-2 cells assessed as increase in H2AX phosphorylation at 1 to 1.5 uM measured after 4 hrs by Western blot analysis; type: functional, cell-based; conditions: dose microM 1-1.5, time 4.0 hrs
Outline: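 Cells were treated 4 h at the stated concentrations and lysed in RIPA with protease and phosphatase inhibitors. 25 μg protein was resolved on 10% SDS gels, transferred to PVDF and probed for STAT3, pSTAT3, pH2AX and GAPDH. Detection used fluorescent secondary antibodies, with normalisation to loading control.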

MIA PaCa-2 [10] = experiment: Effect on glutathione level in human MIA PaCa-2 cells at 1.5 to 6 uM measured after 2 to 4 hrs by GSH/GSSG-glo assay; type: functional, cell-based; conditions: dose microM 1.5-6, time hrs 2-4
Outline: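 GSH/GSSG-Glo luminescent assay: 15,000–20,000 MIA PaCa-2 cells per well, attached overnight, treated 2 h and 4 h. Cells were lysed with total or oxidized glutathione reagent, then luciferin generation (30 min, room temperature) and detection reagents added. Luminescence was read after 15 min. Ratio was computed from net RLU as (total − GSSG)/(GSSG/2).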

[11] = Half life in mouse liver microsomes at 10 uM in presence of NADPH by LC-MS/MS analysis; type: ADME, Microsome; conditions: liver microsomes
Outline: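 Compound (10 μM working solution in 0.1 M phosphate buffer with 3.3 mM MgCl₂) was incubated with mouse liver microsomes and NADPH. Verapamil served as reference. Samples were taken at 0, 5, 10, 15, 30, 45 and 60 min and centrifuged at 3500 g. Supernatant was run by LC-MS/MS. t1/2 came from the slope of ln(peak area ratio) against time.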

[12] = Half life in mouse plasma at 500 uM by LC-MS/MS analysis; type: ADME, cell-free; conditions: 500 µM
Outline: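 Compound (500 μM DMSO stock) was added at 1 μL per 500 μL pooled plasma. Samples were taken at 0, 0.17, 0.5, 1, 2 and 4 h and centrifuged at 3500 g for 10 min. Supernatant was run by LC-MS/MS. t1/2 came from the slope of ln(compound/internal standard peak area) against time.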

CN1CCN(c2ccc(NC3=CC(=O)c4ncncc4C3=O)cc2)CC1
inhibition (MIA PaCa-2 [1]): Active | Activity (MIA PaCa-2 [2]): Active | inhibition (MIA PaCa-2 [3]): Active | Activity [4]: Active | concentration at 7 h [5]: 4.5 ng/mL | Activity (MIA PaCa-2 [6]): Active | Drug metabolism [7]: Metabolite_Detected | Activity (CT26): Active | inhibition (MIA PaCa-2 [8]): inactive | Activity (MIA PaCa-2 [9]): Active | Activity (MIA PaCa-2 [10]): inactive | half-life at 10 µM [11]: > 60 min | t1/2 [12]: 6 min
